What all share (format): functional
The test system of test [1] is Staphylococcus hominis. The test is described as follows: Antibiofilm activity against coagulase-negative Staphylococcus hominis FI31 incubated for 48 hrs by crystal violet staining-based method. An outline of the steps: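 Strain FI31 is a clinical isolate recovered from an infected prosthesis. Media and solutions were made in ultrapure deionized water and sterilized by autoclaving at 121 °C for 15 min.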

The subject of test [2] is Candida parapsilosis. The test is described as follows: Fungicidal activity against Candida parapsilosis SMI416 by CLSI-based broth microdilution method. The conditions noted are these: Lodderomyces parapsilosis. An outline of the steps:
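C. parapsilosis SMI416, a clinical isolate from a bloodstream infection, revived on Mueller-Hinton agar at 37 °C from 25% (v/v) glycerol stocks held at -20 °C, then maintained at 4 °C. Media and solutions were made in ultrapure water and autoclaved at 121 °C for 15 min.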
On the technique in general: In broth dilution the organism is exposed to a series of concentrations in liquid medium.

In test [3] the test system is Staphylococcus aureus. The test is described as follows: Bactericidal activity against Staphylococcus aureus spa type t1333/S54F9 by CLSI-based broth microdilution method. Put shortly: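 S. aureus clinical isolate S54F9, revived on Mueller-Hinton agar at 37 °C from 25% (v/v) glycerol stocks held at -20 °C, then kept at 4 °C. Broth microdilution susceptibility test in 96-well plates, after which the upper wells were subcultured onto solid MSA agar to read the bactericidal endpoint.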

As usually defined, the MFC is the smallest concentration meeting the test's criterion for killing the fungus. Low values mean more potent killing, high ones less potent killing. For orientation: MBC means the smallest concentration meeting the test's criterion for killing.

In brackets after ≈: the same amount, converted by molar mass.

In test [1], `C[C@H](OC(=O)CCCCC(Cl)CCCCCCCl)C(=O)O` (some centres not stated) showed an MBIC50 of 0.5 to 1.1 mM. Further, the minimal fungicidal concentration (MFC) in test [2] was in the range of 2.7 to 6 mM (≈ 921 to 2050 µg/mL). The MBC in test [3] is 2.7 to 6 mM (≈ 921 to 2050 µg/mL).

With `CC(OC(=O)CCCCCCCCCCCCl)C(=O)O` (configuration not stated), the MBIC50 in test [1] lay within 0.5 to 1.1 mM. For the same compound, in test [2], the MFC was 2.7 to 6 mM (≈ 828 to 1840 µg/mL). Further, the MBC in test [3] fell in the range of 2.7 to 6 mM (≈ 828 to 1840 µg/mL).

On to `CCCCCCC(Cl)CCCCC(=O)OC(C)C(=O)O` (configuration not stated), for which the MBIC50 in test [1] fell in the range of 0.5 to 1.1 mM. For the same compound, in test [2], the MFC is 2.7 to 6 mM (≈ 828 to 1840 µg/mL). In test [3], this compound yielded an MBC of 2.7 to 6 mM (≈ 828 to 1840 µg/mL).

`CC(OC(=O)CCCCC(Cl)CCCCCC(Cl)Cl)C(=O)O` (configuration not stated) gave an MBIC50 in test [1] of 0.5 to 1.1 mM. The MFC in test [2] lay within 2.7 to 6 mM (≈ 1010 to 2250 µg/mL). In test [3], this compound registered an MBC of 2.7 to 6 mM (≈ 1010 to 2250 µg/mL).

Source of the values: ChEMBL document CHEMBL4622873, “Chlorosphaerolactylates A-D: Natural Lactylates of Chlorinated Fatty Acids Isolated from the Cyanobacterium Sphaerospermopsis sp. LEGE 00249” (2020).
